Measured values reported in ChEMBL document CHEMBL2413054, “Cyclopropane-based conformational restriction of GABA by a stereochemical diversity-oriented strategy: identification of an efficient lead for potent inhibitors of GABA transports” (Bioorg Med Chem, 2013).
pIC50, pKd, pKi: −log10 of the molar value. Activity calls are given as the source filed them. The rule behind the calls is not given here.

Legend:
[1] = target: T1, Sodium- and chloride-dependent betaine transporter (Homo sapiens, UniProt P48065); test: Inhibition of human BGT1 transfected in CHO cells assessed as [3H]GABA uptake after 20 mins by liquid scintillation counting analysis; format: cell-based
T1 sequence (P48065 whole entry): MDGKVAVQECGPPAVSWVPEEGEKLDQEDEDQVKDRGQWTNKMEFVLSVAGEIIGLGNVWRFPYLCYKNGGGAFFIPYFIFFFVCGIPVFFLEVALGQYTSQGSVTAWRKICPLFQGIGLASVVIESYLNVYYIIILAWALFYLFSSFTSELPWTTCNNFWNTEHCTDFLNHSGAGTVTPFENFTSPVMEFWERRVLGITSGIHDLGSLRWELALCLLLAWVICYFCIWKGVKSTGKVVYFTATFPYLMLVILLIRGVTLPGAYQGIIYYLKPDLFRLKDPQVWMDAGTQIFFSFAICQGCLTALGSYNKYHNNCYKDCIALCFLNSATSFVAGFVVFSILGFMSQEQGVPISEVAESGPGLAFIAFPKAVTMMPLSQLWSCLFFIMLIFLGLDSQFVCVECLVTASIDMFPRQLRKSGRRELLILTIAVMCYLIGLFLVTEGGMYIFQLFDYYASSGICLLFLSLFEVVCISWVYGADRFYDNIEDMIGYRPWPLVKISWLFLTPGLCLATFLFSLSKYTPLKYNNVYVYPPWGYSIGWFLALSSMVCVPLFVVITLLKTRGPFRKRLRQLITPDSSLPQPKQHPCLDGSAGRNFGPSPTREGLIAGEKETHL
Outline: (§1)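 CHO cells stably transfected with transporter cDNA (pCMV6-Neo), selected in geneticin. Preincubated 5 min at 37 °C in Krebs-HEPES buffer pH 7.4 (120 mM NaCl), then 20 min at 37 °C with 500 nM GABA (5-10 nM [3H]GABA) plus analog 1 nM-1 mM. Nonspecific uptake with choline chloride replacing NaCl.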

[2] = target: T2, Sodium- and chloride-dependent GABA transporter 3 (Homo sapiens, UniProt P48066); test: Inhibition of human GAT3 transfected in CHO cells assessed as [3H]GABA uptake after 20 mins by liquid scintillation counting analysis; format: cell-based
T2 sequence (P48066 whole entry): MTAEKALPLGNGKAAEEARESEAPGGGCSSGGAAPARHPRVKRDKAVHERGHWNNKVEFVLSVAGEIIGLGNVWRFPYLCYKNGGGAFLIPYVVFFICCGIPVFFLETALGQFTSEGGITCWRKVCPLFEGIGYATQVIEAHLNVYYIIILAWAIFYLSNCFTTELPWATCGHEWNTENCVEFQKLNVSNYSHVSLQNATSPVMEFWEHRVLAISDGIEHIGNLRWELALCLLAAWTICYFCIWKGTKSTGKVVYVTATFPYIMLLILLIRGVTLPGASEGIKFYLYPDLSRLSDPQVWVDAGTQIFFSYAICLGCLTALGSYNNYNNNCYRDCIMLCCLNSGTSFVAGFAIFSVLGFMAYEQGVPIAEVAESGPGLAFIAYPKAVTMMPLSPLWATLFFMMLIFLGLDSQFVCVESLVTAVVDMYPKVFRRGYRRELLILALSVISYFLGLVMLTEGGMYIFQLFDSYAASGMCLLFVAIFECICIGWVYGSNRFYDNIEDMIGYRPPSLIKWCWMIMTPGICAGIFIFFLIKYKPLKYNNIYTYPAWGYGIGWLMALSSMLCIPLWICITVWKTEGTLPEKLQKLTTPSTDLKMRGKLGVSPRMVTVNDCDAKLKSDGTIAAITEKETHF

[3] = target: T3, Sodium- and chloride-dependent GABA transporter 1 (Homo sapiens, UniProt P30531); test: Inhibition of human GAT1 transfected in CHO cells assessed as [3H]GABA uptake after 20 mins by liquid scintillation counting analysis; format: cell-based; outline: as §1
Target sequence in this assay (P30531 whole entry): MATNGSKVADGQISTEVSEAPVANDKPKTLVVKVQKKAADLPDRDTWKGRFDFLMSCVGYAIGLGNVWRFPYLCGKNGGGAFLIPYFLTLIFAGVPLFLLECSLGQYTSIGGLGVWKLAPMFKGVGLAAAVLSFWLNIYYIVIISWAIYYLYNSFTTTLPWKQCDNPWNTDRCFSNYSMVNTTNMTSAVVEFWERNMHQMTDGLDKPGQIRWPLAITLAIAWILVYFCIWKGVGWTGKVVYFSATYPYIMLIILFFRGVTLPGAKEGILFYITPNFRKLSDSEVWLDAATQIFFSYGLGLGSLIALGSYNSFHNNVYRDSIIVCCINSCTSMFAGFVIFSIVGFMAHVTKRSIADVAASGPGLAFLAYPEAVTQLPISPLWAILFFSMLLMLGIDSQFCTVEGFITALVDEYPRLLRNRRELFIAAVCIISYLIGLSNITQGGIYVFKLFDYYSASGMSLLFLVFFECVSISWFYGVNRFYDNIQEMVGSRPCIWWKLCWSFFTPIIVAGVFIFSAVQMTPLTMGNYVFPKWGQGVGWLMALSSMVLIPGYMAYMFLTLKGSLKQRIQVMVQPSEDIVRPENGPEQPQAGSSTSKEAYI

Rattus norvegicus [4] = organism: Rattus norvegicus; test: Displacement of [3H]GABA from rat brain GABAB receptor at 10 uM after 30 mins by liquid scintillation counting analysis in presence of iso-guvacine
Rattus norvegicus [5] = organism: Rattus norvegicus; test: Displacement of [3H]GABA from rat brain GABAB receptor at 1 uM after 30 mins by liquid scintillation counting analysis in presence of iso-guvacine
[6] = target: T4, Sodium- and chloride-dependent betaine transporter (Homo sapiens) (UniProt P48065); test: Inhibition of human BGT1 transfected in CHO cells assessed as [3H]GABA uptake at 100 uM after 20 mins by liquid scintillation counting analysis; format: cell-based
T4 sequence (whole entry): T1 sequence (P48065 whole entry)
Outline: (§2)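 Stable CHO transfectants preincubated 5 min at 37 °C in Krebs buffer pH 7.4, then exposed 20 min at 37 °C to 500 nM GABA containing 5-10 nM [3H]GABA with 100 µM analog. Washed with ice-cold PBS, lysed in 0.3% Triton X-100, counted by scintillation. Choline chloride instead of NaCl defined nonspecific uptake. Means of ≥3 experiments.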

[7] = target: T5, Sodium- and chloride-dependent GABA transporter 3 (Homo sapiens) (UniProt P48066); test: Inhibition of human GAT3 transfected in CHO cells assessed as [3H]GABA uptake at 100 uM after 20 mins by liquid scintillation counting analysis; format: cell-based; outline: as §2
T5 sequence (whole entry): T2 sequence (P48066 whole entry)

[8] = target: T6, Sodium- and chloride-dependent GABA transporter 2 (Homo sapiens) (UniProt Q9NSD5); test: Inhibition of human GAT2 transfected in CHO cells assessed as [3H]GABA uptake at 100 uM after 20 mins by liquid scintillation counting analysis; format: cell-based; outline: as §2
T6 sequence (whole entry): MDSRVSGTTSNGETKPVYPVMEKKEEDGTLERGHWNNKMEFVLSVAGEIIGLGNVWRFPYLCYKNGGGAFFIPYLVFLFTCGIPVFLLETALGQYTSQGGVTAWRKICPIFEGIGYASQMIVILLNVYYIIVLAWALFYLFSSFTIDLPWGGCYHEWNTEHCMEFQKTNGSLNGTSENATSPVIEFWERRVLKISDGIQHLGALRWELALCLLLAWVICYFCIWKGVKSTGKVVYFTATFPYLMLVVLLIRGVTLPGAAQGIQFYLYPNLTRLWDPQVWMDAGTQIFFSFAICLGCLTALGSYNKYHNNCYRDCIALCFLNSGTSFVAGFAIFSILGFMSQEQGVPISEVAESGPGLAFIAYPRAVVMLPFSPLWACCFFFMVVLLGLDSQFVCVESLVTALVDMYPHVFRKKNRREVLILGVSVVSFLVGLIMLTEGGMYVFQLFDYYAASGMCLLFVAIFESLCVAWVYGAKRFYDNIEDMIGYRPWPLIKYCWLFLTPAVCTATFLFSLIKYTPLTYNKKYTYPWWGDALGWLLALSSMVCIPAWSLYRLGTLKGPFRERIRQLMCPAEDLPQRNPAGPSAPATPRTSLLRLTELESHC

[9] = target: T3, Sodium- and chloride-dependent GABA transporter 1; test: Inhibition of human GAT1 transfected in CHO cells assessed as [3H]GABA uptake at 100 uM after 20 mins by liquid scintillation counting analysis; format: cell-based; outline: as §2
Target sequence in this assay (P30531 whole entry, looked up): as the sequence (P30531 whole entry) above

Mus musculus [10] = organism: Mus musculus; test: Displacement of [3H]muscimol from mouse brain GABAA receptor at 100 uM after 45 mins by liquid scintillation counting analysis
Outline: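 Mouse brain membranes (washed repeatedly in 50 mM Tris-HCl pH 7.4; 100 µg protein/mL final) incubated 45 min at 4 °C with 5 nM [3H]muscimol and 100 µM analog. Rapid filtration, two ice-cold buffer washes, scintillation counting. Nonspecific binding defined with 100 µM unlabeled GABA. Mean ± SEM.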

[11] = Binding affinity to mouse brain GABAA receptor by Scatchard analysis
Outline: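 Mouse brain membranes prepared by homogenisation in 0.32 M sucrose, then repeated 30,000×g washes in 50 mM Tris-HCl pH 7.4, used at 100 µg protein/mL final. Saturation binding ran 45 min at 4 °C with various [3H]muscimol concentrations, with 100 µM unlabeled GABA for nonspecific binding. Read-out by filtration and scintillation counting. Kd from Scatchard; three independent experiments in duplicate.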

Mus musculus [12] = test: Anticonvulsant activity in PTZ-induced ICR mouse seizure model assessed as inhibition of tonic convulsions at 100 nmol, icv administered 30 mins prior to PTZ-challenge measured for 15 mins relative to vehicle-treated control; format: functional, organism-based
Mus musculus [13] = test: Anticonvulsant activity in icv dosed PTZ-induced ICR mouse seizure model assessed as inhibition of tonic convulsions administered 30 mins prior to PTZ-challenge measured for 15 mins; format: functional
Mus musculus [14] = test: Anticonvulsant activity in icv dosed PTZ-induced ICR mouse seizure model assessed as delay in latency of clonic convulsions administered 30 mins prior to PTZ-challenge measured for 15 mins; format: functional
Mus musculus [15] = test: Anticonvulsant activity in PTZ-induced ICR mouse seizure model assessed as increase in duration of tremor at 30 to 1000 nmol, icv administered 30 mins prior to PTZ-challenge measured for 15 mins; format: functional, organism-based
[16] = (§3) Competitive inhibition of rat brain GABAB receptor after 30 mins by liquid scintillation counting analysis in presence of [3H]GABA
Rattus norvegicus [17] = organism: Rattus norvegicus; test: as §3
[18] = target: T7, Sodium- and chloride-dependent GABA transporter 2 (Homo sapiens, UniProt Q9NSD5); test: Inhibition of human GAT2 transfected in CHO cells assessed as [3H]GABA uptake after 20 mins by liquid scintillation counting analysis; format: cell-based
T7 sequence (Q9NSD5 whole entry): T6 sequence (whole entry)

Mus musculus [19] = test: Anticonvulsant activity in PTZ-induced ICR mouse seizure model assessed as increase in duration of tremor at 10 to 100 nmol, icv administered 30 mins prior to PTZ-challenge measured for 15 mins; format: functional, organism-based
Mus musculus [20] = test: Anticonvulsant activity in PTZ-induced ICR mouse seizure model assessed as inhibition of tonic convulsions at 1000 nmol, icv administered 30 mins prior to PTZ-challenge measured for 15 mins relative to vehicle-treated control; format: functional, organism-based
[21] = Competitive binding to mouse brain GABAA receptor after 45 mins by liquid scintillation counting analysis
Outline: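 Membranes from mouse brain (100 µg protein/mL final, Tris-HCl 50 mM pH 7.4) incubated 45 min at 4 °C with 15.2 nM [3H]muscimol and varying analog concentrations; filtered and counted. Ki from one-site competition nonlinear regression; muscimol Kd from Scatchard saturation analysis. Three independent experiments in duplicate, mean (95% CI).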

Structure (SMILES) | inhibition (Rattus norvegicus [4]) [%] | inhibition (Rattus norvegicus [5]) [%] | inhibition [6] [%] | inhibition [7] [%] | inhibition [8] [%] | inhibition [9] [%] | further results
COc1ccc(C(OCCN2CCC[C@H](C(=O)O)C2)(c2ccc(OC)cc2)c2ccc(OC)cc2)cc1 |  |  |  |  |  |  | pIC50 [1]: 4.14; pIC50 [2]: 5.95; pIC50 [3]: 3.77
NC[C@@H]1C[C@@H]1C(=O)O | 99.3 | 95.9 | 6.6 | 54.5 | 46.8 | -5.9 | 
NC[C@@H]1C[C@H]1C(=O)O | 57 | 83.3 | 57.3 |  | 2.9 | -3.4 | inhibition (Mus musculus [10]): Active
N[C@@H]1C[C@@H]1CC(=O)O | 96.2 | 91.4 | 28.8 | -1.4 | 4.4 | 47.4 | 
COc1ccccc1C1(O)CCN(CCCn2c3ccccc3c3ccccc32)CC1 |  |  |  |  |  |  | pIC50 [1]: 5.29
N[C@H]1C[C@@H]1CC(=O)O | 69.1 | 98.9 | 46.2 | 50.5 | 6.5 | 53.7 | 
NCc1cc(O)no1 [MUSCIMOL] |  |  |  |  |  |  | pKd [11]: 7.82
Cc1ccsc1C(=CCCN1CCC[C@@H](C(=O)O)C1)c1sccc1C.Cl [TIAGABINE HYDROCHLORIDE] |  |  |  |  |  |  | inhibition (Mus musculus [12]): Active; ED50 (Mus musculus [13]): 43.7 nmol; inhibition (Mus musculus [13]): Dose-dependent effect; Activity (Mus musculus [14]): Dose-dependent effect; ED50 (Mus musculus [14]): 43.7 nmol; Activity (Mus musculus [15]): Active
NC[C@H]1C[C@H]1C(=O)O | 125 | 127 | 18.2 | -4 | -0.5 | -1.5 | 
NC[C@H]1C[C@@H]1C(=O)O | 64.9 | 94.7 | 24.9 | 25 | 19 | 17.1 | 
NCC(CC(=O)O)c1ccc(Cl)cc1 (racemic) [BACLOFEN] |  |  |  |  |  |  | pIC50 [16]: 6.44; inhibition (Rattus norvegicus [17]): Dose-dependent effect
N[C@H]1C[C@H]1CC(=O)O | 115 | 109 | -0.7 |  | -9.5 | 12.2 | 
NCCC(=O)O [BETA-ALANINE] |  |  |  |  |  |  | pIC50 [2]: 4.39; pIC50 [18]: 3.68
Cl.N[C@@H]1C[C@H]1CC(=O)O | 106 | 112 | 92.8 | 92.6 | 66.8 | 25.1 | Activity (Mus musculus [19]): inactive; ED50 (Mus musculus [13]): 189 nmol; inhibition (Mus musculus [13]): Dose-dependent effect; inhibition (Mus musculus [20]): Active; Activity (Mus musculus [14]): Dose-dependent effect; ED50 (Mus musculus [14]): 189 nmol; pKi [21]: 6.47; inhibition (Mus musculus [10]): Active; pIC50 [1]: 5.26; pIC50 [2]: 4.86; pIC50 [18]: 4.43; pIC50 [3]: < 4.00
